What was measured:
[1] = tested on: plasmid (pBR322) DNA; assay: Electrophoresis mobility shift assay with plasmid DNA; type: binding
[2] = tested on: human cervical carcinoma cell line HeLa; assay: Cytotoxicity, MTT assay, HeLa cells; type: cell-based; conditions: read-out: IC50 HeLa, 24h incubation, 1% DMSO stock diluted with medium
Procedure, shortened: (§1)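 Cells were kindly donated by a university culture unit. They were grown in DMEM with 10% FBS and 1% penicillin/streptomycin/amphotericin B at 37°C and 5% CO2. Monolayers (~5×10^4) were grown 72 h, then exposed 24 h to test compound (0–100 μM; diluted from fresh DMSO stock; final DMSO ≤0.6% v/v). MTT was added for 3.5 h, formazan dissolved in DMSO, and A570 read (690 nm background). IC50 is mean ±SE of three experiments, triplicate microcultures.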

[3] = tested on: human breast adenocarcinoma cell line MCF7; assay: Cytotoxicity, MTT assay, MCF-7 cells; type: cell-based; conditions: read-out: IC50 MCF-7, 24h incubation
Procedure, shortened: as §1

[4] = tested on: human colon adenocarcinoma cell line HT-29; assay: Cytotoxicity, MTT assay, HT-29 cells; type: cell-based; conditions: read-out: IC50 HT-29, 24h incubation
Procedure, shortened: as §1

[5] = tested on: human breast adenocarcinoma MDA-MB 231 cell line; assay: Cytotoxicity, XTT assay, MDA-MB-231 cells; type: cell-based; conditions: read-out: IC50 MDA-MB-231, 24h incubation
Procedure, shortened: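 Cells kept adherent in DMEM with penicillin/streptomycin and 10% FBS (37°C, 5% CO2/[…]). Seeded at 5×10^3 cells/well in phenol red-free, antibiotic-free DMEM with 10% FBS and 2 mM L-glutamine, and grown 24 h. Test compound added at 0.1–50 μM final for 24 h. XTT added at 0.3 mg/mL final for 4 h, then A450 read. Survival is the treated/untreated absorbance ratio. IC50 given as mean (±SE) of three independent experiments, triplicate microcultures per concentration.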

[6] = tested on: non-tumorigenic human embryonic kidney cells HEK-293T; assay: Cytotoxicity, XTT assay, HEK-293T cells; type: cell-based; conditions: read-out: IC50 HEK-239T, 24h incubation
Procedure, shortened: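 Cells were maintained in DMEM with 100 U/mL penicillin, 100 μg/mL streptomycin and 10% FBS, humidified, 37°C, 5% CO2/[…]. Seeding was 5×10^3 cells/well in phenol red-free, antibiotic-free DMEM with 10% FBS and 2 mM L-glutamine, grown 24 h. Test compound (final 0.1–50 μM) was given for 24 h or 48 h. XTT (final 0.3 mg/mL) ran 4 h, read at 450 nm. Survival was taken as treated/untreated absorbance. IC50 is mean ±SE of three experiments, triplicate microcultures.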

[7] = tested on: MDA-MB-231 cells; assay: ApoTox-Glo Triplex assay; type: cell-based, human; conditions: 10.7 μM, 24 h
[8] = Stability in solution by 1H-NMR spectroscopy; type: physicochemical; conditions: D2O, PBS-D2O or neat DMSO-d6
[9] = biological target: Human serum albumin (HSA) (Homo sapiens, UniProt P02768); assay: HSA tryptophan fluorescence quenching; type: binding; conditions: HSA 10 μM, complex 10–100 μM
Sequence of Human serum albumin (HSA) (P02768 25-609): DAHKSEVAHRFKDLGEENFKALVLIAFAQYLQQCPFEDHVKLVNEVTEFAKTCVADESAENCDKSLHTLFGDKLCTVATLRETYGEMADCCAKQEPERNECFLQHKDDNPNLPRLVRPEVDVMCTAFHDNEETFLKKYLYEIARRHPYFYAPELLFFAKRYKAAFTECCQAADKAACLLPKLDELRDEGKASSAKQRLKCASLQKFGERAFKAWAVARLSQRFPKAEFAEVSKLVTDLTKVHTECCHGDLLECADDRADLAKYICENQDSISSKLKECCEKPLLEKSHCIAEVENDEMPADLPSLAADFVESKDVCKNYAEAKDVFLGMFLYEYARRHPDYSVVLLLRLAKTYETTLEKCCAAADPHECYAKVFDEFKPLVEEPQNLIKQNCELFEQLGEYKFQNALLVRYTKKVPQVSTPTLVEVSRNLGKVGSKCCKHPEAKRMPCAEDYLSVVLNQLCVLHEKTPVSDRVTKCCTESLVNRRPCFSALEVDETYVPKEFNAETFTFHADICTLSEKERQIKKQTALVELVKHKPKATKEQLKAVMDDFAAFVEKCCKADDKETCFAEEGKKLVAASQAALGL
Procedure, shortened: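 HSA (10 μM) in phosphate buffer (pH 7.4) received ten successive additions from an 8 mM DMSO stock of test compound, giving final 10–100 μM. Trp emission was recorded at room temperature, 300–450 nm, excitation 295 nm, 240 s after each addition. Compound, buffer and DMSO fluorescence were negligible. Data were fitted to F0/F = 1 + KSV[Q].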

[10] = tested on: bovine Capthesin B; conditions: read-out: bovine Cathepsin B IC50; cited from earlier work

For `N.N.[Cl][Pt][Cl]` [cisplatin, cis-diamminedichloroplatinum (II), reference compound], the “effect on electrophoretic mobility of plasmid DNA” value ([1]; 37°C, 20 h, Tris/HCl buffer, drug/DNA ratio up to 2.0) was “both increase and decrease the mobility of the OC and the CCC forms”.
For “G1-[[NCPh(o-N)Ru(η^6-p-cymene)Cl]Cl]4 [Compound 17]”, the IC50 [2] was 8.1 ± 0.4 µM, the IC50 [3] was 6.9 ± 0.5 µM and the IC50 [4] was 5.6 ± 0.1 µM. For the same molecule, the IC50 [5] was 6.1 ± 1 µM, the IC50 [6] was 10.7 µM and the necrotic cells [7] was 27%. For the same molecule, the “reduction of MDA-MB-231 viability” value [7] was “ca. 58%”, the “treated cells remaining viable” value [7] was 42% and the apoptotic cells ([7]; caspase-3/-7 activity) was 16%. For the same molecule, the “stability by 1H-NMR over 72 hours” value [8] was “did not observe changes”, the “shape of Stern-Volmer plot F0/F versus [Q]” value [9] was “positive deviation” and the “interaction with plasmid DNA at acidic, neutral and basic pH” value ([1]; metal/DNAbp ratio 2.0, pH 6, 7 and 8) was “do not interact with plasmid (pBR322) DNA”.
For `Cc1ccccc1.[Cl][Ru]([Cl])[PH]12CN3CN(CN(C3)C1)C2` [RAPTA-T], the IC50 [10] is given as 1500 nM.
In the case of `Cc1ccc(C(C)C)cc1.[Cl][Ru]([Cl])[PH]12CN3CN(CN(C3)C1)C2` [RAPTA-C], the IC50 [10] is given as 2500 nM.
